Measured values published in ChEMBL document CHEMBL5303300, “EUbOPEN Chemogenomics Library - Multiplex” (2023).
“And” between values parts separate entries of the source, which are not always exact repeats. Equal values may be shown once.

Test system: Fibroblast
Assay: Multiplex assay against human fibroblast
Format: toxicity, cell-based
Details: number of replicates 2
Method in brief: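 Cells stained live at seeding with Hoechst33342, BioTracker Green Microtubule Cytoskeleton Dye, MitoTracker Red and Annexin V Alexa Fluor 680 were imaged on a CQ1 microscope at 37°C and 5% CO2 after compound addition. Their classification by CellPathfinder machine-learning gating ran from Hoechst high-intensity objects versus normal cells, to healthy, pyknosed or fragmented nuclei among normal cells, to mitotic or apoptotic among pyknosed cells. Tubulin, mitochondrial-mass and membrane-permeability phenotypes are per cents of healthy-nucleus cells.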

[1] = 12 h, 1 µM, compound concentration 1 uM
[2] = 12 h, 10 µM, compound concentration 10 uM
[3] = 24 h, 1 µM, compound concentration 1 uM
[4] = 24 h, 10 µM, compound concentration 10 uM
[5] = 48 h, 1 µM, compound concentration 1 uM
[6] = 48 h, 10 µM, compound concentration 10 uM

CC(C)N(CCCCOCC(=O)NS(C)(=O)=O)c1cnc(-c2ccccc2)c(-c2ccccc2)n1 [SELEXIPAG]
Population Apoptotic (%) [1]: 54% and 38%
Population Fragmented Nuclei (%) [1]: 4% and 10%
Population Healthy Nuclei (%) [1]: 77% and 72%
Population Hoechst High Intensity Objects (%) [1]: 0%
Population Membrane Permeable-Phenotype (%) [1]: 4%
Population Mitochondria Different-Phenotype (%) [1]: 2% and 0%
Population Mitotic Cells (%) [1]: 45% and 61%
Population Normal (%) [1]: 100%
Population Pyknosed Nuclei (%) [1]: 18% and 16%
Population Tubulin-Different-Phenotype (%) [1]: 10% and 11%
Total Cell Count [1]: 168 and 186
Population Apoptotic (%) [2]: 56% and 54%
Population Fragmented Nuclei (%) [2]: 7% and 14%
Population Healthy Nuclei (%) [2]: 61% and 63%
Population Hoechst High Intensity Objects (%) [2]: 0%
Population Membrane Permeable-Phenotype (%) [2]: 0% and 6%
Population Mitochondria Different-Phenotype (%) [2]: 1%
Population Mitotic Cells (%) [2]: 43% and 45%
Population Normal (%) [2]: 100% and 99%
Population Pyknosed Nuclei (%) [2]: 31% and 21%
Population Tubulin-Different-Phenotype (%) [2]: 2% and 10%
Total Cell Count [2]: 148 and 221
Population Apoptotic (%) [3]: 58% and 50%
Population Fragmented Nuclei (%) [3]: 8% and 14%
Population Healthy Nuclei (%) [3]: 75% and 65%
Population Hoechst High Intensity Objects (%) [3]: 0%
Population Membrane Permeable-Phenotype (%) [3]: 6% and 4%
Population Mitochondria Different-Phenotype (%) [3]: 0%
Population Mitotic Cells (%) [3]: 41% and 50%
Population Normal (%) [3]: 99% and 100%
Population Pyknosed Nuclei (%) [3]: 16% and 20%
Population Tubulin-Different-Phenotype (%) [3]: 7% and 8%
Total Cell Count [3]: 175 and 190
Population Apoptotic (%) [4]: 56% and 50%
Population Fragmented Nuclei (%) [4]: 6% and 13%
Population Healthy Nuclei (%) [4]: 63% and 65%
Population Hoechst High Intensity Objects (%) [4]: 0%
Population Membrane Permeable-Phenotype (%) [4]: 2% and 6%
Population Mitochondria Different-Phenotype (%) [4]: 1%
Population Mitotic Cells (%) [4]: 43% and 50%
Population Normal (%) [4]: 100% and 99%
Population Pyknosed Nuclei (%) [4]: 30% and 21%
Population Tubulin-Different-Phenotype (%) [4]: 6% and 8%
Total Cell Count [4]: 152 and 221
Population Apoptotic (%) [5]: 80% and 40%
Population Fragmented Nuclei (%) [5]: 8% and 11%
Population Healthy Nuclei (%) [5]: 79% and 75%
Population Hoechst High Intensity Objects (%) [5]: 0%
Population Membrane Permeable-Phenotype (%) [5]: 4% and 6%
Population Mitochondria Different-Phenotype (%) [5]: 0%
Population Mitotic Cells (%) [5]: 20% and 60%
Population Normal (%) [5]: 99%
Population Pyknosed Nuclei (%) [5]: 11% and 12%
Population Tubulin-Different-Phenotype (%) [5]: 4% and 3%
Total Cell Count [5]: 169 and 204
Population Apoptotic (%) [6]: 90% and 59%
Population Fragmented Nuclei (%) [6]: 8% and 11%
Population Healthy Nuclei (%) [6]: 71% and 68%
Population Hoechst High Intensity Objects (%) [6]: 0%
Population Membrane Permeable-Phenotype (%) [6]: 0% and 4%
Population Mitochondria Different-Phenotype (%) [6]: 0%
Population Normal (%) [6]: 100%
Population Pyknosed Nuclei (%) [6]: 19%
Population Tubulin-Different-Phenotype (%) [6]: 3% and 7%
Total Cell Count [6]: 151 and 212

Cc1cccc(S(=O)(=O)N(C)[C@H](C)CCN2CCC(C)CC2)c1.Cl
Population Apoptotic (%) [1]: 34% and 44%
Population Fragmented Nuclei (%) [1]: 11% and 9%
Population Healthy Nuclei (%) [1]: 67% and 73%
Population Hoechst High Intensity Objects (%) [1]: 0%
Population Membrane Permeable-Phenotype (%) [1]: 8% and 4%
Population Mitochondria Different-Phenotype (%) [1]: 1% and 3%
Population Mitotic Cells (%) [1]: 65% and 55%
Population Normal (%) [1]: 100%
Population Pyknosed Nuclei (%) [1]: 20% and 17%
Population Tubulin-Different-Phenotype (%) [1]: 16% and 10%
Total Cell Count [1]: 140 and 163
Population Apoptotic (%) [2]: 42% and 46%
Population Fragmented Nuclei (%) [2]: 16% and 8%
Population Healthy Nuclei (%) [2]: 70% and 80%
Population Hoechst High Intensity Objects (%) [2]: 0%
Population Membrane Permeable-Phenotype (%) [2]: 6% and 4%
Population Mitochondria Different-Phenotype (%) [2]: 2% and 1%
Population Mitotic Cells (%) [2]: 57% and 53%
Population Normal (%) [2]: 100%
Population Pyknosed Nuclei (%) [2]: 13% and 10%
Population Tubulin-Different-Phenotype (%) [2]: 35% and 13%
Total Cell Count [2]: 187 and 145
Population Apoptotic (%) [3]: 50% and 54%
Population Fragmented Nuclei (%) [3]: 16% and 13%
Population Healthy Nuclei (%) [3]: 61% and 71%
Population Hoechst High Intensity Objects (%) [3]: 1% and 0%
Population Membrane Permeable-Phenotype (%) [3]: 8% and 2%
Population Mitochondria Different-Phenotype (%) [3]: 1% and 0%
Population Mitotic Cells (%) [3]: 50% and 45%
Population Normal (%) [3]: 98% and 100%
Population Pyknosed Nuclei (%) [3]: 22% and 15%
Population Tubulin-Different-Phenotype (%) [3]: 14% and 9%
Total Cell Count [3]: 144 and 156
Population Apoptotic (%) [4]: 50% and 53%
Population Fragmented Nuclei (%) [4]: 13% and 9%
Population Healthy Nuclei (%) [4]: 76% and 81%
Population Hoechst High Intensity Objects (%) [4]: 0%
Population Membrane Permeable-Phenotype (%) [4]: 6% and 1%
Population Mitochondria Different-Phenotype (%) [4]: 2% and 0%
Population Mitotic Cells (%) [4]: 50% and 46%
Population Normal (%) [4]: 100%
Population Pyknosed Nuclei (%) [4]: 10% and 9%
Total Cell Count [4]: 177 and 144
Population Apoptotic (%) [5]: 58% and 73%
Population Fragmented Nuclei (%) [5]: 15%
Population Healthy Nuclei (%) [5]: 63% and 72%
Population Hoechst High Intensity Objects (%) [5]: 0%
Population Membrane Permeable-Phenotype (%) [5]: 4% and 1%
Population Mitochondria Different-Phenotype (%) [5]: 2% and 0%
Population Mitotic Cells (%) [5]: 41% and 26%
Population Normal (%) [5]: 100%
Population Pyknosed Nuclei (%) [5]: 20% and 11%
Total Cell Count [5]: 139 and 160
Population Apoptotic (%) [6]: 54% and 72%
Population Fragmented Nuclei (%) [6]: 20% and 11%
Population Healthy Nuclei (%) [6]: 74% and 81%
Population Hoechst High Intensity Objects (%) [6]: 0%
Population Membrane Permeable-Phenotype (%) [6]: 2%
Population Mitochondria Different-Phenotype (%) [6]: 0%
Population Mitotic Cells (%) [6]: 45% and 27%
Population Normal (%) [6]: 100%
Population Pyknosed Nuclei (%) [6]: 5% and 7%
Total Cell Count [6]: 185 and 152

Cc1ccc(C(=O)Nc2cc(N3CCN(C)CC3)cc(C(F)(F)F)c2)cc1-n1cc(-c2cnn(C)c2C)nn1.Cl
Population Apoptotic (%) [1]: 40% and 42%
Population Fragmented Nuclei (%) [1]: 6% and 16%
Population Healthy Nuclei (%) [1]: 48% and 59%
Population Hoechst High Intensity Objects (%) [1]: 0%
Population Membrane Permeable-Phenotype (%) [1]: 20% and 12%
Population Mitochondria Different-Phenotype (%) [1]: 2%
Population Mitotic Cells (%) [1]: 59% and 57%
Population Normal (%) [1]: 100%
Population Pyknosed Nuclei (%) [1]: 44% and 24%
Population Tubulin-Different-Phenotype (%) [1]: 35% and 32%
Total Cell Count [1]: 165 and 172
Population Apoptotic (%) [2]: 61% and 35%
Population Fragmented Nuclei (%) [2]: 17% and 18%
Population Healthy Nuclei (%) [2]: 51% and 62%
Population Hoechst High Intensity Objects (%) [2]: 0% and 1%
Population Membrane Permeable-Phenotype (%) [2]: 12% and 11%
Population Mitochondria Different-Phenotype (%) [2]: 4% and 7%
Population Mitotic Cells (%) [2]: 38% and 64%
Population Normal (%) [2]: 99% and 98%
Population Pyknosed Nuclei (%) [2]: 30% and 19%
Population Tubulin-Different-Phenotype (%) [2]: 85% and 70%
Total Cell Count [2]: 198 and 294
Population Apoptotic (%) [3]: 65% and 41%
Population Fragmented Nuclei (%) [3]: 10% and 17%
Population Healthy Nuclei (%) [3]: 46% and 59%
Population Hoechst High Intensity Objects (%) [3]: 0%
Population Membrane Permeable-Phenotype (%) [3]: 7% and 4%
Population Mitochondria Different-Phenotype (%) [3]: 7%
Population Mitotic Cells (%) [3]: 34% and 58%
Population Normal (%) [3]: 99% and 100%
Population Pyknosed Nuclei (%) [3]: 42% and 23%
Population Tubulin-Different-Phenotype (%) [3]: 36% and 35%
Total Cell Count [3]: 150 and 176
Population Apoptotic (%) [4]: 68% and 63%
Population Fragmented Nuclei (%) [4]: 16% and 17%
Population Healthy Nuclei (%) [4]: 57% and 59%
Population Hoechst High Intensity Objects (%) [4]: 0% and 1%
Population Membrane Permeable-Phenotype (%) [4]: 7% and 5%
Population Mitochondria Different-Phenotype (%) [4]: 12% and 15%
Population Mitotic Cells (%) [4]: 31% and 36%
Population Normal (%) [4]: 99% and 98%
Population Pyknosed Nuclei (%) [4]: 25% and 23%
Population Tubulin-Different-Phenotype (%) [4]: 76% and 58%
Total Cell Count [4]: 261 and 279
Population Apoptotic (%) [5]: 76% and 68%
Population Fragmented Nuclei (%) [5]: 15% and 18%
Population Healthy Nuclei (%) [5]: 49% and 66%
Population Hoechst High Intensity Objects (%) [5]: 0% and 1%
Population Membrane Permeable-Phenotype (%) [5]: 2%
Population Mitochondria Different-Phenotype (%) [5]: 5%
Population Mitotic Cells (%) [5]: 23% and 32%
Population Normal (%) [5]: 100% and 98%
Population Pyknosed Nuclei (%) [5]: 34% and 15%
Population Tubulin-Different-Phenotype (%) [5]: 32% and 19%
Total Cell Count [5]: 161 and 167
Population Apoptotic (%) [6]: 84% and 82%
Population Fragmented Nuclei (%) [6]: 19%
Population Healthy Nuclei (%) [6]: 59% and 63%
Population Hoechst High Intensity Objects (%) [6]: 3% and 4%
Population Membrane Permeable-Phenotype (%) [6]: 5% and 6%
Population Mitochondria Different-Phenotype (%) [6]: 10%
Population Mitotic Cells (%) [6]: 15% and 17%
Population Normal (%) [6]: 96% and 95%
Population Pyknosed Nuclei (%) [6]: 21% and 17%
Population Tubulin-Different-Phenotype (%) [6]: 68% and 54%
Total Cell Count [6]: 226 and 303
